Measurements from ChEMBL document CHEMBL1123291, “Modified di- and tripeptides of the C-terminal portion of oxytocin and vasopressin as possible cognition activation agents” (1986).
Non-standard residues stand in square brackets, D forms with d. Residues, ends and D or L forms follow the SMILES beside them. ξ: configuration not given here. *: point of attachment. Arg(NO2) = N=C(NCCC[C@H](N)C(=O)O)N[N+](=O)[O-]; ξArg(NO2) = N=C(NCCCC(N)C(=O)O)N[N+](=O)[O-]; Cbz = O=C(OCc1ccccc1)*; Boc = CC(C)(C)OC(=O)*; ξK = NCCCCC(N)C(=O)O

Experiments:
Assay type in all cases: functional
Rattus norvegicus [1] = experiment: Ability (% reversal in rats) to reverse electroconvulsive shock-induced amnesia in rodents at a dose of 0.010 (mg/kg) administered intramuscularly (im)
In short: (§1)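 Passive avoidance (step-through, lighted vs darkened compartment). […], ECS (20 mA, 1 s) was given transcorneally via saline-soaked electrodes, and maximal hindlimb extension was required. Drug was given im at selected doses 2 h post-training. One hour later, entry latency to the dark side was recorded, with 60 s counted as retention. At least 75% of ECS controls had to be amnesic. Replicates were mostly not run.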

Rattus norvegicus [2] = experiment: Ability (% reversal in rats) to reverse electroconvulsive shock-induced amnesia in rodents at a dose of 0.10 (mg/kg) (following intramuscular dosing); in short: as §1
Rattus norvegicus [3] = experiment: Ability (% reversal in rats) to reverse electroconvulsive shock-induced amnesia in rodents at a dose of 0.0010 (mg/kg) (following i.m. administration); in short: as §1
Rattus norvegicus [4] = experiment: Compound was tested for its ability (% reversal in rats) to reverse electroconvulsive shock-induced amnesia in rodents at a dose of 100 (mg/kg) administered intramuscularly (im); in short: as §1
Rattus norvegicus [5] = experiment: Compound was tested for its ability (% reversal in rats) to reverse electroconvulsive shock-induced amnesia in rodents at a dose of 1 (mg/kg) administered intramuscularly (im); in short: as §1
Rattus norvegicus [6] = experiment: Compound was tested for its ability (% reversal in rats) to reverse electroconvulsive shock-induced amnesia in rodents at a dose of 10 (mg/kg) administered intramuscularly (im); in short: as §1
Mus musculus [7] = experiment: Ability to reverse electroconvulsive shock-induced amnesia in rodents following 0.1 mg/kg i.m. administration.; conditions: route intramuscular; in short: as §1
Mus musculus [8] = experiment: Ability to reverse electroconvulsive shock-induced amnesia in rodents following 1 ug/kg i.m. administration.; in short: as §1
Mus musculus [9] = experiment: Ability to reverse electroconvulsive shock-induced amnesia in rodents following 0.01 mg/kg i.m. administration.; conditions: route intramuscular; in short: as §1
Rattus norvegicus [10] = experiment: Compound was tested for its ability (% reversal in rats) to reverse electroconvulsive shock-induced amnesia in rodents at a dose of 0.010 (mg/kg) administered intramuscularly (im).; in short: as §1

| SMILES | Reversal (Rattus norvegicus [1]) | Reversal (Rattus norvegicus [2]) | Reversal (Rattus norvegicus [3]) | Reversal (Rattus norvegicus [4]) | Reversal (Rattus norvegicus [5]) | Reversal (Rattus norvegicus [6]) | Reversal (Mus musculus [7]) | Reversal (Mus musculus [8]) | Reversal (Mus musculus [9]) | Reversal (Rattus norvegicus [10]) |
| --- | --- | --- | --- | --- | --- | --- | --- | --- | --- | --- |
| CC(C)CC(CSCC(=O)O)NC(=O)c1ccccn1 (stereo not given) | 0% | 14% | 57% |  |  |  |  |  |  |  |
| NC(=O)CNC(=O)COCC1CCCN1C(=O)OCc1ccccc1 (stereo not given) | 33% | 20% | 56% |  |  |  |  |  |  |  |
| Cc1ccc(S(=O)(=O)N2CCCC2CN[C@@H](CC(C)C)C(=O)NCC(N)=O)cc1 (stereo not given in full) | 0% | 34% | 0% | 87% | 75% | 62% |  |  |  |  |
| CC(C)CC(OCC1CCCN1C(=O)OCc1ccccc1)C(=O)NCC(=O)O (stereo not given) | 71% | 43% | 29% |  |  |  |  |  |  |  |
| O=C(NC(Cc1ccccc1)CN1C(=O)C2CCCN2C(=O)C1Cc1c[nH]cn1)c1ccccc1 (stereo not given) | 0% | 43% | 0% | 83% | 50% | 30% |  |  |  |  |
| CC(C)(C)OC(=O)N1CCCC1CN[C@@H](CCCCNC(=O)OCc1ccccc1)C(=O)NCC(N)=O (stereo not given in full) | 33% | 16% | 16% |  |  |  |  |  |  |  |
| CC(C)CC(CSCC(N)=O)NCC1CCCN1C(=O)OCc1ccccc1 (stereo not given) | 25% | 25% | 45% |  |  |  |  |  |  |  |
| CC(C)CC(OCC1CCCN1C(=O)OCc1ccccc1)C(=O)NCC(N)=O (stereo not given) | 0% | 0% | 33% |  |  |  |  |  |  |  |
| CC(C)CC(/C=C/CC(N)=O)NC(=O)C1CCCN1C(=O)OCc1ccccc1 (stereo not given) | 77% | 44% | 33% |  |  |  |  |  |  |  |
| O=C(NCCCCC(SCC1CCCN1C(=O)OCc1ccccc1)C(=O)[O-])OCc1ccccc1.[Na+] (stereo not given) | 12% | 45% | 45% |  |  |  |  |  |  |  |
| Cc1ccc(S(=O)(=O)N2CCCC2CNC(CC(C)C)C(=O)NCC(=O)O)cc1 (stereo not given) | 33% | 0% | 33% |  |  |  |  |  |  |  |
| CC(C)CC1CN(C[C@H](CC(C)C)NC(=O)[C@@H]2CCC(=O)N2)CC(=O)N1 (stereo not given in full) |  |  |  | 0% | 0% | 0% |  |  |  |  |
| O=C(NCCCCC(CO)NC(=O)C1CCCN1C(=O)OCc1ccccc1)OCc1ccccc1 (stereo not given) | 40% | 40% | 50% | 0% | 0% | 20% |  |  |  |  |
| CC(C)CC(CSCC(=O)O)NC(=O)C1CCCN1C(=O)OCc1ccccc1 (stereo not given) | 57% | 14% | 57% |  |  |  | 69% | 69% | 77% |  |
| CC(C)CC(COCC(=O)O)NC(=O)C1CCCN1C(=O)OCc1ccccc1 (stereo not given) | 0% | 0% | 29% |  |  |  |  |  |  |  |
| CC(C)C[C@@H](CSCC(=O)O)NCC1CCCN1C(=O)OCc1ccccc1 (stereo not given in full) | 80% | 60% | 20% | 100% | 60% | 0% |  |  |  |  |
| O=C(O)COCC1CCCN1C(=O)OCc1ccccc1 (stereo not given) | 40% | 50% | 40% | 62% | 37% | 62% |  |  |  |  |
| NC(=O)CNC(=O)[C@H](CCCCNC(=O)OCc1ccccc1)NCC1CCCN1 (stereo not given in full) | 16% | 33% | 0% | 83% | 16% | 16% |  |  |  |  |
| Cc1ccc(C(=O)NC(CSCC(=O)O)CC(C)C)s1 (stereo not given) | 60% | 20% | 60% |  |  |  |  |  |  |  |
| CCSCCNC(=O)C(CC(C)C)SCC1CCCN1C(=O)OCc1ccccc1 (stereo not given) | 0% | 0% | 33% |  |  |  |  |  |  |  |
| CCCNC(=O)C(CC(C)C)SCC1CCCN1C(=O)OCc1ccccc1 (stereo not given) | 20% | 20% | 60% |  |  |  |  |  |  |  |
| CC(C)CC(COCC(N)=O)NC(=O)C1CCCN1C(=O)OCc1ccccc1 (stereo not given) | 57% | 14% | 42% |  |  |  |  |  |  |  |

| SMILES | Reversal (Rattus norvegicus [1]) | Reversal (Rattus norvegicus [2]) | Reversal (Rattus norvegicus [3]) | Reversal (Rattus norvegicus [4]) | Reversal (Rattus norvegicus [5]) | Reversal (Rattus norvegicus [6]) | Reversal (Mus musculus [7]) | Reversal (Mus musculus [8]) | Reversal (Mus musculus [9]) | Reversal (Rattus norvegicus [10]) |
| --- | --- | --- | --- | --- | --- | --- | --- | --- | --- | --- |
| COc1ccc(C(=O)N2CCCC2C(=O)NC(CSCC(=O)O)CC(C)C)cc1 (stereo not given) |  | 60% | 40% |  |  |  | 12% | 12% | 50% | 0% |
| NC(=O)CC[C@@H]1NC(=O)[C@H](Cc2ccccc2)NC(=O)[C@H](Cc2ccc(O)cc2)NC(=O)[C@@H](N)CSSC[C@@H](C(=O)N2CCC[C@H]2C(=O)N[C@@H](CCCN=C(N)N)C(=O)NCC(N)=O)NC(=O)[C@H](CC(N)=O)NC1=O | 100% | 60% | 0% |  |  |  |  |  |  |  |
| Cc1ccc(S(=O)(=O)N2CCCC2C(=O)NC(CNCC(=O)O)CC(C)C)cc1 (stereo not given) | 33% | 17% | 17% |  |  |  |  |  |  |  |
| O=C(O)CNC(=O)COCC1CCCN1C(=O)OCc1ccccc1 (stereo not given) | 43% | 57% | 14% |  |  |  |  |  |  |  |
| NCCCC[C@H](NC(=O)[C@@H]1CCCN1C(=O)[C@@H]1CSSC[C@H](N)C(=O)N[C@@H](Cc2ccc(O)cc2)C(=O)N[C@@H](Cc2ccccc2)C(=O)N[C@@H](CCC(N)=O)C(=O)N[C@@H](CC(N)=O)C(=O)N1)C(=O)NCC(N)=O |  | 56% | 20% |  |  |  | 67% | 58% | 58% | 20% |
| CC(C)(C)OC(=O)N1CCC[C@H]1C(=O)N[C@@H](CCCN=C(N)N)C(=O)NCC(N)=O (Boc-Pro-Arg-Gly-NH2) |  |  |  |  |  |  | 71% | 0% | 43% |  |
| CC(C)(C)OC(=O)N1CCC[C@H]1C(=O)N[C@@H](CCCCNC(=O)OCc1ccccc1)C(=O)NCC(N)=O (Boc-Pro-Lys(Cbz)-Gly-NH2) |  |  |  |  |  |  | 0% | 91% | 63% |  |
| CC(C)(C)OC(=O)N1CCC[C@H]1C(=O)N[C@@H](CCCCN)C(=O)NCC(N)=O (Boc-Pro-Lys-Gly-NH2) |  |  |  |  |  |  | 33% | 25% | 17% |  |
| CC(C)(C)OC(=O)N1CCC[C@H]1C(=O)N[C@@H](CCC/N=C(\N)N[N+](=O)[O-])C(=O)NCC(N)=O (Boc-Pro-[Arg(NO2)]-Gly-NH2) |  |  |  |  |  |  | 33% | 44% | 20% |  |
| CC(C)(C)OC(=O)NC(CCC/N=C(\N)N[N+](=O)[O-])C(=O)NCC(N)=O (stereo not given) (Boc-[ξArg(NO2)]-Gly-NH2) |  |  |  |  |  |  | 73% | 33% | 53% |  |
| CC(C)(C)OC(=O)NC(CCCCNC(=O)OCc1ccccc1)C(=O)NCC(N)=O (stereo not given) (Boc-[ξK](Cbz)-Gly-NH2) | 47% | 16% | 33% |  |  |  | 35% | 48% | 53% |  |
| CC(C)C[C@H](NC(=O)[C@@H]1CCCN1C(=O)OCc1ccccc1)C(=O)NCC(N)=O (Cbz-Pro-Leu-Gly-NH2) |  |  |  |  |  |  | 100% | 93% | 47% |  |
| CC(C)(C)OC(=O)NCCCC[C@H](NC(=O)[C@@H]1CCCN1C(=O)OCc1ccccc1)C(=O)NCC(N)=O (Cbz-Pro-Lys(Boc)-Gly-NH2) | 0% | 0% | 50% |  |  |  |  |  |  |  |
| COC(=O)CNC(=O)[C@H](CCCCNC(=O)OC(C)(C)C)NC(=O)[C@@H]1CCCN1C(=O)OCc1ccccc1 (Cbz-Pro-Lys(Boc)-Gly-OMe) |  |  |  |  |  |  | 0% | 91% | 54% |  |
| NCCCC[C@H](NC(=O)[C@@H]1CCCN1C(=O)OCc1ccccc1)C(=O)NCC(N)=O (Cbz-Pro-Lys-Gly-NH2) |  |  |  |  |  |  | 63% | 9% | 100% |  |
| NCCCC[C@H](NC(=O)[C@@H]1CCCN1C(=O)OCc1ccccc1)C(=O)NCC(=O)O (Cbz-Pro-Lys-Gly-OH) |  |  |  |  |  |  | 79% | 100% | 79% |  |
| CC(C)(C)OC(=O)NCCCCC(NC(=O)OCc1ccccc1)C(=O)NCC(N)=O (stereo not given) (Cbz-[ξK](Boc)-Gly-NH2) |  |  |  |  |  |  | 33% | 33% | 25% |  |
| NC(=O)CNC(=O)[C@@H](N)CCCN=C(N)N (H-Arg-Gly-NH2) |  |  |  |  |  |  | 27% | 51% | 20% |  |
| N=C(N)NCCC[C@H](NC(=O)[C@@H]1CCCN1)C(=O)NCC(N)=O (H-Pro-Arg-Gly-NH2) |  |  |  |  |  |  | 30% | 30% | 0% |  |
| CC(C)C[C@H](NC(=O)[C@@H]1CCCN1)C(=O)NCC(N)=O (H-Pro-Leu-Gly-NH2) | 43% | 43% | 14% |  |  |  | 42% | 42% | 33% |  |
| NCCCC[C@H](NC(=O)[C@@H]1CCCN1)C(=O)NCC(N)=O (H-Pro-Lys-Gly-NH2) | 78% | 78% | 78% |  |  |  | 39% | 100% | 48% |  |
